Results taken from ChEMBL document CHEMBL1240362, “Intrapulmonary pharmacokinetics of S-013420, a novel bicyclolide antibacterial, in healthy Japanese subjects” (Antimicrob Agents Chemother, 2010).

Key:
[1] = Ratio of drug level in alveolar macrophages to plasma in healthy human at 400 mg, po administered as single dose after 6 hrs
[2] = tested on: Homo sapiens; assay: Toxicity in healthy human assessed as alveolar macrophage count in bronchoalveolar fluid at 400 mg, po administered as single dose after 2 hrs; details: in vivo
[3] = tested on: Homo sapiens; assay: Toxicity in healthy human assessed as eosinophil count in bronchoalveolar fluid at 400 mg, po administered as single dose after 10 hrs; details: in vivo
[4] = Plasma concentration in healthy human at […], po after 8 hrs; format: ADME, organism-based; design: route oral
Procedure, shortened: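 Healthy nonsmoking Japanese men, 20-45 y, given one oral 400 mg suspension dose. Blood drawn at 0-72 h, spun at 1,600 × g for 10 min at 4°C, plasma kept at −20°C. Drug measured by validated LC/MS/MS, linear 0.005-5 μg/ml. Values are mean ± SD, n = 28. Cmax, Tmax and t1/2,z are model-independent; AUC0-24 by trapezoidal method.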

[5] = Ratio of AUC (0 to 24 hrs) in plasma of healthy human to MIC90 for Haemophilus influenzae; format: functional
[6] = tested on: Homo sapiens; assay: Toxicity in healthy human assessed as lymphocytes count in bronchoalveolar fluid at […], po administered as single dose after 2 hrs; format: organism-based, Lung; design: route oral; details: in vivo
Procedure, shortened: (§1)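 Healthy Japanese male never-smokers, aged 20 to 45 years with normal BMI, got one open-label oral 400 mg suspension dose. Four subjects per time group had one fiber-optic bronchoscopic BAL at the assigned post-dose time. The first aliquot was discarded and the last three were pooled. BAL fluid was held on ice and spun at 400 × g for 5 min at 4°C. Pellet cells were counted by hemocytometer, with a differential count on a stained cytocentrifuge preparation.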

[7] = tested on: Homo sapiens; assay: Toxicity in healthy human assessed as other cellular fractions in bronchoalveolar fluid at […], po administered as single dose after 6 hrs; format: organism-based, Lung; design: route oral; details: in vivo
Procedure, shortened: as §1

[8] = tested on: Homo sapiens; assay: Toxicity in healthy human assessed as lymphocytes count in bronchoalveolar fluid at […], po administered as single dose after 8 hrs; format: organism-based, Lung; design: route oral; details: in vivo
Procedure, shortened: as §1

[9] = tested on: Homo sapiens; assay: Toxicity in healthy human assessed as eosinophil count in bronchoalveolar fluid at 400 mg, po administered as single dose after 12 hrs; details: in vivo
[10] = Drug level in epithelial lining fluid of healthy human at […], po administered as single dose after 8 hrs; format: ADME, organism-based; design: route oral; details: read-out: Drug uptake
Procedure, shortened: (§2)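 Four healthy male volunteers per BAL time (2-24 h) after one oral 400 mg suspension dose. Single bronchoscopic lavage; first aliquot discarded, next three pooled. Supernatant separated at 400 × g, 5 min, 4°C, and drug assayed by LC/MS/MS. ELF level = CBAL × urea plasma/urea BAL, with urea corrected for blood contamination via RBC ratio. PK parameters are model-independent, based on the mean concentration at each time.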

[11] = tested on: Homo sapiens; assay: Toxicity in healthy human assessed as alveolar macrophage count in bronchoalveolar fluid at 400 mg, po administered as single dose after 8 hrs; details: in vivo
[12] = tested on: Homo sapiens; assay: Toxicity in healthy human assessed as other cellular fractions in bronchoalveolar fluid at 400 mg, po administered as single dose after 4 hrs; details: in vivo
[13] = Ratio of drug level in epithelial lining fluid to plasma in healthy human at 400 mg, po administered as single dose after 12 hrs
[14] = Tmax in epithelial lining fluid of healthy human at 400 mg, po administered as single dose
[15] = tested on: Homo sapiens; assay: Toxicity in healthy human assessed as neutrophil count in bronchoalveolar fluid at […], po administered as single dose after 2 hrs; format: organism-based, Lung; design: route oral; details: in vivo
Procedure, shortened: as §1

[16] = tested on: Staphylococcus aureus; assay: Antimicrobial activity against methicillin susceptible Staphylococcus aureus; format: functional
[17] = tested on: Homo sapiens; assay: Toxicity in healthy human assessed as lymphocytes count in bronchoalveolar fluid at […], po administered as single dose after 12 hrs; format: organism-based, Lung; design: route oral; details: in vivo
Procedure, shortened: as §1

[18] = tested on: Homo sapiens; assay: Toxicity in healthy human assessed as alveolar macrophage count in bronchoalveolar fluid at 400 mg, po administered as single dose after 4 hrs; details: in vivo
[19] = Drug level in epithelial lining fluid of healthy human at […] administered as single dose after 2 hrs; format: ADME, organism-based; design: route oral; details: po, read-out: Drug uptake
Procedure, shortened: as §2

[20] = Terminal-phase half-life in plasma of healthy human at 400 mg, po administered as single dose; details: read-out: beta t1/2 (converted)
[21] = Drug level in epithelial lining fluid of healthy human at […], po administered as single dose after 10 hrs; format: ADME, organism-based; design: route oral; details: read-out: Drug uptake
Procedure, shortened: as §2

[22] = tested on: Homo sapiens; assay: Toxicity in healthy human assessed as other cellular fractions in bronchoalveolar fluid at […], po administered as single dose after 10 hrs; format: organism-based, Lung; design: route oral; details: in vivo
Procedure, shortened: as §1

[23] = Cmax in alveolar macrophages of healthy human at 400 mg, po administered as single dose
[24] = Drug level in epithelial lining fluid of healthy human at […], po administered as single dose after 4 hrs; format: ADME, organism-based; design: route oral; details: read-out: Drug uptake
Procedure, shortened: as §2

[25] = AUC (0 to 24 hrs) in epithelial lining fluid of healthy human at 400 mg, po administered as single dose by linear trapezoidal method
[26] = Ratio of drug level in epithelial lining fluid to plasma in healthy human at […] administered as single dose after 8 hrs; format: ADME, organism-based; design: route oral; details: po
Procedure, shortened: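 For each subject, ELF or AM drug level after the single oral 400 mg dose is divided by the plasma level sampled at the BAL time (2-24 h). Ratios are summarized per four-subject group.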

[27] = tested on: Homo sapiens; assay: Toxicity in healthy human assessed as alveolar macrophage count in bronchoalveolar fluid at 400 mg, po administered as single dose after 10 hrs; details: in vivo
[28] = Ratio of drug level in alveolar macrophages to plasma in healthy human at 400 mg, po administered as single dose after 8 hrs
[29] = Ratio of alveolar macrophages AUC (0 to 24 hrs) to plasma AUC (0 to 24 hrs) in healthy human at 400 mg, po administered as single dose
[30] = Ratio of epithelial lining fluid AUC (0 to 24 hrs) to plasma AUC (0 to 24 hrs) in healthy human at 400 mg, po administered as single dose
[31] = tested on: Homo sapiens; assay: Toxicity in healthy human assessed as lymphocytes count in bronchoalveolar fluid at […], po administered as single dose after 24 hrs; format: organism-based, Lung; design: route oral; details: in vivo
Procedure, shortened: as §1

[32] = Drug level in alveolar macrophages of healthy human at […], po administered as single dose after 2 hrs; format: ADME, organism-based, Macrophage; design: route oral; details: read-out: Drug uptake
Procedure, shortened: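 One oral 400 mg suspension dose; four volunteers lavaged at each time (2-24 h). Cell pellet from the pooled 2nd-4th aspirates was counted (hemocytometer, stained cytospin differential). Drug in cell suspension measured by HPLC, divided by AM volume assuming 2.42 μl/10^6 cells. Cmax and Tmax are model-independent, based on mean concentrations at each time.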

SMILES: CC[C@H]1OC(=O)[C@H](C)C(=O)[C@H](C)[C@@H](O[C@@H]2O[C@H](C)C[C@H](N(C)C)[C@H]2O)[C@@]2(C)C[C@@H](C)/C(=N\C(C)=O)[C@H](C)[C@@H](OC/C(=N\OCc3ccc(-n4cccn4)nc3)CO2)[C@]1(C)O [MODITHROMYCIN]
- Kp at 6 h [1]: 183
- Activity [2]: 84.8%
- Activity [3]: 0.1%
- concentration at 8 h [4]: 441 ng/mL
- RatioAUC/MIC [5]: 1.3
- Activity [6]: 15.3%
- Activity [7]: 0.1%
- Activity [8]: 9.3%
- Activity [9]: 0.9%
- concentration at 8 h [10]: 11400 ng/mL
- Activity [11]: 90.4%
- Activity [12]: 0%
- Kp at 12 h [13]: 13.8
- Tmax [14]: 2 h
- Activity [15]: 0%
- MIC90 [16]: ≤ 0.063 µg/mL
- Activity [17]: 13.3%
- Activity [18]: 87.1%
- concentration at 2 h [19]: 16700 ng/mL
- half-life [20]: 1050 min
- concentration at 10 h [21]: 10000 ng/mL
- Activity [22]: 0.5%
- Cmax [23]: 176 µg/mL
- concentration at 4 h [24]: 13700 ng/mL
- AUC(0-t) at 24 h [25]: 212 µg·h/mL
- Kp at 8 h [26]: 25.9
- Activity [27]: 85.8%
- Kp at 8 h [28]: 283
- Kp [29]: 245
- Kp [30]: 20.3
- Activity [31]: 10.8%
- concentration at 2 h [32]: 61 µg/mL
